Key:
[1] = Inhibition of cell growth of human HPDE cells at 25 uM measured after 72 hrs by CCK8 assay relative to control; format: toxicity, cell-based
Outline: (§1)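 Single 25 μM exposure, read by CCK-8, n = 3, relative to control. Seeding was 3×10^3/well for MiaPaCa2, 7×10^3/well for BxPC3 (in RPMI-1640/10% FBS) and 1×10^4/well for HPDE (in KSFM with rEGF/BPE). After 24 h attachment, cells were exposed for 72 h. CCK-8 was then incubated for 1 h, and A450 minus A650 was compared with 0.5% DMSO.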

MIA PaCa-2 [2] = test: Inhibition of cell growth of human MIA PaCa-2 cells measured after 72 hrs by MTT assay; format: functional
Outline: (§2)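 MTT read-out. Cancer lines were grown in DMEM with 10% FBS, glutamine and antibiotics. MCF10A was grown in DMEM:F12 with 5% horse serum, EGF, hydrocortisone, cholera toxin and insulin. Cells were plated in duplicate at 2500–4000/well, and drug was added 24 h later. After 72 h, absorbance was read at 540 nm. Single-point lines used 25 μM. GI50 is 50% growth inhibition versus untreated control. n = 3.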

A2780 [3] = test: Inhibition of cell growth of human A2780 cells measured after 72 hrs by MTT assay; format: functional; outline: as §2
BE(2)-C [4] = test: Inhibition of cell growth of human BE2C cells measured after 72 hrs by MTT assay; format: functional; outline: as §2
HT-29 [5] = test: Inhibition of cell growth of human HT-29 cells measured after 72 hrs by MTT assay; format: functional; outline: as §2
MCF7 [6] = test: Inhibition of cell growth of human MCF7 cells measured after 72 hrs by MTT assay; format: functional; outline: as §2
[7] = Inhibition of cell growth of human SJG2 cells measured after 72 hrs by MTT assay; format: functional; details: SJ-G2; outline: as §2
[8] = Inhibition of cell growth of human MCF-10A cells measured after 72 hrs by MTT assay; format: toxicity, cell-based; outline: as §2
DU-145 = test: Inhibition of cell growth of human DU-145 cells measured after 72 hrs by MTT assay; format: functional; outline: as §2
NCI-H460 = test: Inhibition of cell growth of human NCI-H460 cells measured after 72 hrs by MTT assay; format: functional; outline: as §2
BXPC-3 [9] = test: Inhibition of cell growth of human BXPC-3 cells at 25 uM measured after 72 hrs by CCK8 assay relative to control; format: functional; outline: as §1
U-87 MG = test: Inhibition of cell growth of human U87 cells measured after 72 hrs by MTT assay; format: functional, U-87MG ATCC; outline: as §2
A-431 = test: Inhibition of cell growth of human A-431 cells measured after 72 hrs by MTT assay; format: functional; outline: as §2
MIA PaCa-2 [10] = test: Inhibition of cell growth of human MIA PaCa-2 cells at 25 uM measured after 72 hrs by CCK8 assay relative to control; format: functional; outline: as §1
PANC-1 [11] = test: Inhibition of cell growth of human PANC-1 cells measured after 72 hrs by CCK8 assay; format: functional
ASPC1 [12] = test: Inhibition of cell growth of human ASPC1 cells measured after 72 hrs by CCK8 assay; format: functional
Capan-2 [13] = test: Inhibition of cell growth of human Capan-2 cells measured after 72 hrs by CCK8 assay; format: functional
HPAC [14] = test: Inhibition of cell growth of human HPAC cells measured after 72 hrs by CCK8 assay; format: functional
BXPC-3 [15] = test: Inhibition of cell growth of human BXPC-3 cells measured after 72 hrs by CCK8 assay; format: functional
Outline: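 CCK-8 viability in human pancreatic cancer lines. Compounds were added over 100–0.05 μM 24 h after seeding, alongside a 0.5% DMSO vehicle. After 72 h, CCK-8 was incubated for 1 h at 37 °C. A450 minus A650 was expressed as % of vehicle. IC50 was taken from the dose-response curve. Seeding was 3×10^3/well for MiaPaCa2 and 7×10^3/well for BxPC3 and CFPAC-1. n = 3.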

HPAC [16] = test: Inhibition of cell growth of human HPAC cells at 25 uM measured after 72 hrs by MTT assay relative to control; format: functional; outline: as §2
HT-29 [17] = test: Inhibition of cell growth of human HT-29 cells at 25 uM measured after 72 hrs by MTT assay relative to control; format: functional; outline: as §2
MIA PaCa-2 [18] = test: Inhibition of cell growth of human MIA PaCa-2 cells at 25 uM measured after 72 hrs by MTT assay relative to control; format: functional; outline: as §2
MCF7 [19] = test: Inhibition of cell growth of human MCF7 cells at 25 uM measured after 72 hrs by MTT assay relative to control; format: functional; outline: as §2
A2780 [20] = test: Inhibition of cell growth of human A2780 cells at 25 uM measured after 72 hrs by MTT assay relative to control; format: functional; outline: as §2
Capan-2 [21] = test: Inhibition of cell growth of human Capan-2 cells at 25 uM measured after 72 hrs by MTT assay relative to control; format: functional; outline: as §2
ASPC1 [22] = test: Inhibition of cell growth of human ASPC1 cells at 25 uM measured after 72 hrs by MTT assay relative to control; format: functional; outline: as §2
[23] = Inhibition of cell growth of human MCF-10A cells at 25 uM measured after 72 hrs by MTT assay relative to control; format: toxicity, cell-based; outline: as §2
BXPC-3 [24] = test: Inhibition of cell growth of human BXPC-3 cells at 25 uM measured after 72 hrs by MTT assay relative to control; format: functional; outline: as §2
BE(2)-C [25] = test: Inhibition of cell growth of human BE2C cells at 25 uM measured after 72 hrs by MTT assay relative to control; format: functional; outline: as §2
PANC-1 [26] = test: Inhibition of cell growth of human PANC-1 cells at 25 uM measured after 72 hrs by MTT assay relative to control; format: functional; outline: as §2
BXPC-3 [27] = test: Inhibition of cell growth of human BXPC-3 cells measured after 72 hrs by MTT assay; format: functional; outline: as §2
HPAC [28] = test: Inhibition of cell growth of human HPAC cells measured after 72 hrs by MTT assay; format: functional; outline: as §2
ASPC1 [29] = test: Inhibition of cell growth of human ASPC1 cells measured after 72 hrs by MTT assay; format: functional; outline: as §2
PANC-1 [30] = test: Inhibition of cell growth of human PANC-1 cells measured after 72 hrs by MTT assay; format: functional; outline: as §2
Capan-2 [31] = test: Inhibition of cell growth of human Capan-2 cells measured after 72 hrs by MTT assay; format: functional; outline: as §2

COc1cccc(-c2cn(CCCN3CCN(S(=O)(=O)c4ccc(C(F)(F)F)cc4)CC3)nn2)c1
inhibition at 72 h, 25 µM [1]: 29% | GI50 (MIA PaCa-2 [2]): > 50000 nM | GI50 (A2780 [3]): 21 µM | GI50 (BE(2)-C [4]): > 50000 nM | GI50 (HT-29 [5]): 23 µM | GI50 (MCF7 [6]): 28 µM | GI50 [7]: > 50 µM | GI50 at 72 h [8]: 39 µM | GI50 (DU-145): > 50 µM | GI50 (NCI-H460): > 50 µM | inhibition at 25 µM (BXPC-3 [9]): < 10% | GI50 (U-87 MG): > 50 µM | GI50 (A-431): > 50 µM | inhibition at 25 µM (MIA PaCa-2 [10]): < 10%

O=S(=O)(c1ccc(C(F)(F)F)cc1)N1CCN(CCCn2cc(-c3ccc(C(F)(F)F)cc3)nn2)CC1
GI50 (PANC-1 [11]): 16 µM | GI50 (ASPC1 [12]): 18 µM | GI50 (Capan-2 [13]): 16 µM | GI50 (HPAC [14]): 15 µM | GI50 (BXPC-3 [15]): 14 µM

CCc1ccc(-c2cn(CCCN3CCN(S(=O)(=O)c4ccccc4C(F)(F)F)CC3)nn2)cc1
inhibition at 25 µM (HPAC [16]): 67% | inhibition at 25 µM (HT-29 [17]): 79% | inhibition at 25 µM (MIA PaCa-2 [18]): 39% | inhibition at 25 µM (MCF7 [19]): 82% | inhibition at 25 µM (A2780 [20]): 75% | inhibition at 25 µM (Capan-2 [21]): 25% | inhibition at 25 µM (ASPC1 [22]): 59% | inhibition at 72 h, 25 µM [23]: 63% | inhibition at 25 µM (BXPC-3 [24]): 16% | inhibition at 25 µM (BE(2)-C [25]): 52% | inhibition at 25 µM (PANC-1 [26]): 48%

O=S(=O)(c1ccc(C(F)(F)F)cc1)N1CCN(CCCn2cc(-c3ccc(Br)cc3)nn2)CC1
GI50 (PANC-1 [11]): 6.8 µM | GI50 (ASPC1 [12]): 8.3 µM | GI50 (Capan-2 [13]): 7.7 µM | GI50 (HPAC [14]): 9.6 µM | GI50 (BXPC-3 [15]): 8 µM

COc1ccccc1-c1cn(CCCN2CCN(S(=O)(=O)c3ccc(C(F)(F)F)cc3)CC2)nn1
GI50 (MIA PaCa-2 [2]): 640 nM | GI50 (A2780 [3]): 0.8 µM | GI50 (BE(2)-C [4]): 590 nM | GI50 (HT-29 [5]): 0.47 µM | GI50 (MCF7 [6]): 0.36 µM | GI50 at 72 h [8]: 1 µM | GI50 (BXPC-3 [27]): 480 nM | GI50 (HPAC [28]): 430 nM | GI50 (ASPC1 [29]): 610 nM | GI50 (PANC-1 [30]): 680 nM | GI50 (Capan-2 [31]): 560 nM
